As usually defined, the half-life is how long it takes for the measured level to halve.

The values below come from ChEMBL document CHEMBL2086375 (Bioorg Med Chem, 2012).

Data set [1] has as its system Liver microsomes. As to the kind of experiment: Prodrug activation in human liver microsomes at 1 uM incubated for 10 mins prior to NADPH addition measured after 30 mins by LC/MS/MS analysis. Also on record: species or system Microsome. To be noted: 0.5 h. A digest of the protocol:
(§1)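 Liver microsomes were pre-warmed with compound at 37 °C for 10 min, and the reaction was started with NADPH at 1 mM final. A parallel incubation without NADPH served as control. After 30 min at 37 °C, samples were quenched with acetonitrile containing 0.1% formic acid and internal standard, then centrifuged. Supernatant was diluted fivefold and read by LC/MS/MS (SRM, positive ESI). Results are percent of control remaining.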
In general terms: Liver microsomes are a subcellular fraction often used to study metabolism.

The next data set relates to Liver. As to the kind of experiment: Prodrug activation in mouse liver microsomes at 1 uM incubated for 10 mins prior to NADPH addition measured after 30 mins by LC/MS/MS analysis. Also on record: species or system Microsome. To be noted: 0.5 h. A digest of the protocol:
as §1

Data set [2] in a line: Prodrug activation in simulated intestinal fluid at 0.01 mg/mL after 60 mins by LC/MS analysis. To be noted: simulated gi fluid, 1 h. A digest of the protocol: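 Compound at 0.01 mg/mL in simulated intestinal fluid, mixed and held at 37 °C for 60 min. Samples were injected consecutively onto a C18 reverse-phase HPLC column for analysis. Results are percent disappearance of prodrug.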

Data set [3] has as its system Liver microsomes. Kind of data set: Metabolic stability in human liver microsomes assessed as high CYP1A2 activity-mediated metabolism measured as compound remaining at 1 uM incubated for 10 mins prior to NADPH addition measured after 30 mins by LC/MS/MS analysis relative to control. To be noted: 0.5 h.
Data set [4] relates to Liver microsomes. Kind of data set: Metabolic stability in human liver microsomes assessed as low CYP1A2 activity-mediated metabolism measured as compound remaining at 1 uM incubated for 10 mins prior to NADPH addition measured after 30 mins by LC/MS/MS analysis relative to control. To be noted: 0.5 h.
Data set [5] in a line: Half life in simulated gastric fluid at 1 mg/mL. Format: physicochemical.
Data set [6] can be described thus: Half life in simulated intestinal fluid at 1 mg/mL. To be noted: simulated gi fluid. Type of data set: physicochemical.
The test system of data set [7] is Liver microsomes. To be noted: human, 0.5 h, 1 µM.
A short description of data set [8]: Half life in human plasma at 1 uM. Format: ADME, cell-free.
The subject of data set [9] is Liver microsomes. As to the kind of experiment: Half life in human liver microsomes at 1 uM. Format: ADME, Microsome.
In data set [10] the test system is Liver microsomes. As to the kind of experiment: Metabolic stability in human liver microsomes assessed as low CYP1A2 activity-mediated metabolism measured as compound remaining at 1 uM after 30 mins by LC/MS/MS analysis relative to control. To be noted: 0.5 h.
In data set [11] the test system is Liver microsomes. As to the kind of experiment: Drug metabolism in human liver microsomes assessed as high CYP1A2 activity-mediated N-hydroxyriluzole formation at 1 uM incubated for 10 mins prior to NADPH addition measured after 30 mins by LC/MS/MS analysis. Format: ADME, Microsome. To be noted: 0.5 h.

As for `CCCCOC(=O)Nc1nc2ccc(OC(F)(F)F)cc2s1`, the results for the Drug metabolism (in the data set with Liver microsomes [1]; in the data set with Liver; in [2]) were 13%, 53% and 0%, respectively.

As to `NCC1(CC(=O)Nc2nc3ccc(OC(F)(F)F)cc3s2)CCCCC1`, the Drug metabolism in [2] is reported as 50%.

Consider `N[C@H](COCc1ccccc1)C(=O)Nc1nc2ccc(OC(F)(F)F)cc2s1`, for which the figures for the Drug metabolism with Liver microsomes [1] and in the data set with Liver were 0% and 24%, respectively.

On to `N[C@@H](COCc1ccccc1)C(=O)Nc1nc2ccc(OC(F)(F)F)cc2s1`, for which the Stability with Liver microsomes [3] is 70%; with Liver microsomes [4], 78%; with Liver microsomes [7], 77%; in the data set with Liver microsomes [10], 76%. In data set [5], this molecule gave a half-life at 1 mg/mL greater than 1 h. For the same molecule, the Drug metabolism in the data set with Liver microsomes [1] is listed as 15%; in the data set with Liver it was 0%; in [2] it was 0%. Also, the t1/2 was 1.63 h in data set [6] and greater than 1 h with Liver microsomes [9]. The same molecule displayed a half-life at 1 µM in [8] of 5 h.

Regarding `Nc1nc2ccc(OC(F)(F)F)cc2s1` [RILUZOLE], the Drug metabolism entry with Liver microsomes [11] was “Active”.

For `O=C(CCC(=O)Nc1nc2ccc(OC(F)(F)F)cc2s1)NCCN1CCOCC1`, the Drug metabolism in data set [2] was 60%.

Regarding `CC(C)[C@H](N)C(=O)Nc1nc2ccc(OC(F)(F)F)cc2s1`, the Drug metabolism in the data set with Liver microsomes [1] is on record as 6%; with Liver it was 40%; in data set [2], 40%.

Consider `O=C(Cc1ccccc1[N+](=O)[O-])Nc1nc2ccc(OC(F)(F)F)cc2s1`, for which the Drug metabolism in the data set on Liver microsomes [1] is 22%; in the data set on Liver, 59%; in data set [2] it was 0%.

Consider `O=C(CCC(=O)Nc1nc2ccc(OC(F)(F)F)cc2s1)NCc1cccnc1`, for which the Drug metabolism in the data set with Liver microsomes [1] was 4%; in the data set on Liver it was 0%; in data set [2] it was 10%.

Turning to `CCOC(=O)Nc1nc2ccc(OC(F)(F)F)cc2s1`, the Drug metabolism was 7% with Liver microsomes [1], 8% with Liver and 0% in [2].

As for `COC(=O)Nc1nc2ccc(OC(F)(F)F)cc2s1`, the Drug metabolism in the data set on Liver microsomes [1] was 0%; with Liver it was 10%; in data set [2], 0%.

Regarding `COC(=O)CCC(=O)Nc1nc2ccc(OC(F)(F)F)cc2s1`, the Drug metabolism with Liver microsomes [1] is recorded as 34%; in the data set on Liver it was 77%; in [2], 0%.

Consider `CN(C)CCOC(=O)Nc1nc2ccc(OC(F)(F)F)cc2s1`, for which the Drug metabolism in the data set on Liver microsomes [1] is recorded as 10%; with Liver, 13%; in [2], 0%.

Consider `C[C@@H](N)C(=O)Nc1nc2ccc(OC(F)(F)F)cc2s1`, for which the results for the Drug metabolism (in the data set with Liver microsomes [1]; in the data set with Liver; in [2]) were 4%, 10% and 50%, respectively.

On to `CCCOC(=O)Nc1nc2ccc(OC(F)(F)F)cc2s1`, for which the Drug metabolism in the data set with Liver microsomes [1] is listed as 34%; in the data set on Liver, 15%; in data set [2], 0%.

In the case of `O=C(O)CCC(=O)Nc1nc2ccc(OC(F)(F)F)cc2s1`, the Drug metabolism is reported as 0% in the data set on Liver microsomes [1], 70% with Liver and 0% in data set [2].

With `NCCCC(=O)Nc1nc2ccc(OC(F)(F)F)cc2s1`, the Drug metabolism in the data set on Liver microsomes [1] is listed as 19%; in the data set on Liver, 66%; in data set [2] it was 0%.

`N[C@H](Cc1ccccc1)C(=O)Nc1nc2ccc(OC(F)(F)F)cc2s1`: the figures for the Drug metabolism (with Liver microsomes [1]; in the data set on Liver; in [2]) were 18%, 12% and 0%, respectively.

`CN(C)CCCOC(=O)Nc1nc2ccc(OC(F)(F)F)cc2s1`: the values for the Drug metabolism (in the data set with Liver microsomes [1]; with Liver; in data set [2]) were 0%, 71% and 0%, respectively.

For the molecule `C[C@H](N)C(=O)Nc1nc2ccc(OC(F)(F)F)cc2s1`, the Drug metabolism is 0% in the data set with Liver microsomes [1], 1% in the data set with Liver and 50% in [2].

With `N[C@@H](Cc1ccccc1)C(=O)Nc1nc2ccc(OC(F)(F)F)cc2s1`, the results for the Drug metabolism in the data set on Liver microsomes [1] and in the data set with Liver were 0% and 2%, respectively.

In the case of `CC(C)(C)OC(=O)CCC(=O)Nc1nc2ccc(OC(F)(F)F)cc2s1`, the Drug metabolism with Liver microsomes [1] is listed as 21%; in the data set with Liver it was 0%; in data set [2], 0%.

Turning to `CCC(C)OC(=O)Nc1nc2ccc(OC(F)(F)F)cc2s1` (centres undefined), the values for the Drug metabolism (in the data set with Liver microsomes [1]; with Liver; in data set [2]) were 14%, 23% and 0%, respectively.
